In ChEMBL document CHEMBL1157343, “Prenylated flavonoids from the heartwood of Artocarpus communis with inhibitory activity on lipopolysaccharide-induced nitric oxide production” (J Nat Prod, 2006):

How the values were obtained:
RAW264.7 [1] = assay: Inhibition of LPS-induced nitric oxide production in mouse RAW264.7 cells assessed as nitrite accumulation after 20 hrs; type: functional, cell-based; conditions: RAW264.7, 20 h
Summary of the method: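 RAW 264.7 macrophages grown in DMEM with 10% FBS and penicillin-streptomycin at 37 °C, 5% CO2. Plated at 5 × 10⁵ cells/mL in phenol-red-free 10% FBS-DMEM for 24 h, then PBS-washed, refreshed, and given 1 μg/mL LPS ± samples for 20 h. Nitrite in supernatant measured by Griess reaction at 540 nm against a sodium nitrite standard. Inhibition calculated versus vehicle control; IC50 by nonlinear regression. L-NMMA positive control.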

RAW264.7 [2] = assay: Cytotoxicity against mouse RAW264.7 cells by MTT assay; type: cell-based
RAW264.7 [3] = assay: Selectivity index, ratio of CC50 for mouse RAW264.7 cells to IC50 for nitric oxide production in mouse RAW264.7 cells; type: functional

Structure (SMILES)	IC50 (RAW264.7 [1]) [µM]	IC50 (RAW264.7 [2]) [µM]	Ratio CC50/IC50 (RAW264.7 [3])
CC(C)=CCc1c(O)cc2oc(-c3ccc(O)cc3O)c(CC=C(C)C)c(=O)c2c1O [CUDRAFLAVONE C]	52.3	59.2	1.1
CNC(=N)NCCC[C@H](N)C(=O)O [TILARGININE]	19.2	> 50	>2.6
COc1cc2oc3c(c(=O)c2c(O)c1/C=C/C(C)C)C(C=C(C)C)Oc1cc(O)ccc1-3 (stereo not drawn)	> 60	46.1	<0.8
COc1cc(/C=C/C(=O)OC/C(C)=C\Cc2c(O)ccc(C(=O)/C=C/c3ccc(O)cc3O)c2O)ccc1O [GEMICHALCONES C]	23.9	37.6	1.6
CC(C)=CC1Oc2cc(O)ccc2-c2oc3cc4c(c(O)c3c(=O)c21)C=CC(C)(C)O4 (stereo not drawn) [CUDRAFLAVONE A]	42.1	42.1	1

Continued, in another order:

IC50 (RAW264.7 [1]) [µM]	Structure (SMILES)	IC50 (RAW264.7 [2]) [µM]	Ratio CC50/IC50 (RAW264.7 [3])
18.8	CC1(C)C=Cc2c(ccc(C(=O)/C=C/c3ccc(O)cc3O)c2O)O1	59.2	3.1
9.3	C/C(=C/Cc1c(O)ccc(C(=O)/C=C/c2ccc(O)cc2)c1O)COC(=O)/C=C/c1ccc(O)cc1 [GEMICHALCONE B]	35.1	3.8
12.3	CC(C)=CCc1c(O)ccc2c1O[C@H](c1ccc(O)cc1O)CC2=O	47.9	3.9
6.4	CC(C)=CCc1c(O)ccc(C(=O)/C=C/c2ccc(O)cc2)c1O [ISOBAVACHALCONE]	16.4	2.6
16.4	CC(C)=CCc1c(O)ccc(C(=O)/C=C/c2ccc(O)cc2O)c1O [MORACHALCONE A]	58	3.5
18.7	COc1cc2oc(-c3ccc(O)cc3O)c(CC=C(C)C)c(=O)c2c(O)c1/C=C/C(C)C [ARTOCARPIN]	45.3	2.4
